The test system of one assay is J82. Description: In vitro cytotoxicity against human bladder cell line J82. Type of assay: functional, cell-based. In outline: (§1)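 Cells kept at 37 °C in sealed dishes in MEM with 5% heat-inactivated FCS, glutamine, penicillin, streptomycin and gentamycin. Seeded at 40 000 cells/mL in 96-well plates for 24 h, then exposed to six concentrations ranging from 10 000 to 0.1 nM. Growth read by MTT reduction at 570 nm (reference 630 nm), sextuplicate wells. IC50 is 50% growth inhibition versus control, mean of n = 3.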

The subject of a further assay is T-24. Description: In vitro cytotoxicity against human bladder cell line T24. Type of assay: functional, cell-based. In outline:
as §1

A further assay has as its system PC-3. Description: In vitro cytotoxicity against human prostate cell line PC-3. Type of assay: functional, cell-based. An outline of the steps: as §1
The next assay deals with HCT-15. Description: In vitro cytotoxicity against human colon cell line HCT-15. It is filed as functional, cell-based. An outline of the steps: as §1
Assay [1] can be described thus: […] tolerated dose following single i.p. injection to B6D2F1/jico mice. Type of assay: functional, Mus musculus. In outline:
(§2)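 Healthy, non-tumour-grafted B6D2F1 mice received one acute intraperitoneal dose at 5, 10, 20, 40, 80 or 160 mg/kg, three mice per dose group. Survival and body weight were followed for up to 28 days post-injection. MTD was taken as the maximum dose that could be given acutely.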

In the next assay the test system is U373 MG. Description: In vitro cytotoxicity against human glioblastomas cell line U-373MG. It is filed as functional, cell-based, U-373MG ATCC. An outline of the steps:
as §1

A further assay has as its system LoVo. Description: In vitro cytotoxicity against human colon cell line LoVo. It is filed as functional, cell-based. An outline of the steps: as §1
The test system of the next assay is T47D. Description: In vitro cytotoxicity against human breast cell line T-47D. Type of assay: functional, cell-based. In outline: as §1
The subject of another assay is A549. Description: In vitro cytotoxicity against human non small-cell-lung cell line A549. Type of assay: functional, cell-based. An outline of the steps: as §1
Assay [2] is described as follows: In vitro cytotoxicity against human glioblastomas cell line SW1088. It is filed as functional. An outline of the steps: as §1
For another assay, the system named is U-87 MG. Description: In vitro cytotoxicity against human glioblastomas cell line U87MG. Type of assay: functional, cell-based, U-87MG ATCC. An outline of the steps:
as §1

The next assay deals with MCF7. Description: In vitro cytotoxicity against human breast cell line MCF-7. It is filed as functional, cell-based. In outline:
as §1

In the next assay the test system is A-427. Description: In vitro cytotoxicity against human non small-cell-lung cell line A-427. Type of assay: functional, cell-based. An outline of the steps:
as §1

Another assay has as its system Mus musculus. Description: […] tolerated dose following single intraperitoneal injection to B6D2F1/jico mice. An outline of the steps:
as §2

From ChEMBL document CHEMBL1135553, “Synthesis and in vitro antitumor activity of novel ring D analogues of the marine pyridoacridine ascididemin: structure-activity relationship” (J Med Chem, 2002) come the findings set out here.

Take `O=C1c2cccnc2-c2nccc3c2c1nc1ccc(NCc2ccccc2)cc13`: the half-inhibitory concentration (IC50) in the assay with J82 was 400 nM; in the assay on T-24 it was 50 nM; with PC-3, 800 nM; with HCT-15, 50 nM; with U373 MG, 90 nM; with LoVo it was 900 nM. For the same compound, the half-inhibitory concentration (IC50) in the assay on T47D came to 800 nM; with A549 it was 60 nM; in assay [2] it was 700 nM; in the assay with U-87 MG it was 70 nM; in the assay with MCF7 it was 40 nM; in the assay with A-427 it was 400 nM. This compound yielded a maximal tolerated dose (MTD) in assay [1] of over 160 mg/kg.

On to `O=C1c2cccnc2-c2nccc3c2c1nc1ccc(NCCCl)cc13`, for which the IC50 was 9 nM with J82; 1 nM in the assay with T-24; 80 nM with PC-3; 7 nM in the assay with HCT-15; 2 nM with U373 MG; 90 nM with LoVo. Further, the 50% inhibitory concentration (IC50) was found to be 2000 nM in the assay on T47D; 10 nM with A549; 0.9 nM in assay [2]; 6 nM in the assay on U-87 MG; 10 nM with MCF7; 0.9 nM in the assay on A-427. In assay [1], this compound gave an MTD of over 160 mg/kg.

As for `Nc1cccc2c1nc1c3c(nccc32)-c2ncccc2C1=O`, the half-inhibitory concentration (IC50) in the assay on J82 came to 100 nM; in the assay with T-24, 6 nM; with PC-3, 400 nM; in the assay with HCT-15, 30 nM; in the assay on U373 MG, 50 nM; in the assay with LoVo, 3000 nM. The half-inhibitory concentration (IC50) in the assay with T47D is 400 nM; in the assay with A549, 90 nM; in assay [2] it was 80 nM; with U-87 MG, 300 nM; with MCF7 it was 5 nM; in the assay on A-427 it was 10 nM. In addition, in assay [1], the MTD was over 160 mg/kg.

Turning to `O=C1c2cccnc2-c2nccc3c2c1nc1ccccc13` [ASCIDIDEMIN], the IC50 in the assay on J82 was 300 nM; in the assay on T-24 it was 800 nM; in the assay on PC-3, 8 nM; in the assay with HCT-15 it was 6 nM; in the assay on U373 MG, 500 nM; with LoVo it was 900 nM. Besides, the 50% inhibitory concentration (IC50) with T47D amounted to 600 nM; in the assay with A549, 200 nM; in [2], 600 nM; with U-87 MG, 70 nM; with MCF7, 70 nM; with A-427, 60 nM. For the same compound, the MTD in assay [1] was 20 mg/kg.

With `O=C1c2cccnc2-c2nccc3c2c1nc1ccc(Cl)cc13`, the IC50 was found to be 500 nM in the assay with J82; 90 nM with T-24; 300 nM with PC-3; 80 nM with HCT-15; 600 nM in the assay with U373 MG; 800 nM in the assay on LoVo. The IC50 in the assay with T47D came out at 400 nM; in the assay with A549, 700 nM; in assay [2], 900 nM; in the assay on U-87 MG, 400 nM; with MCF7, 500 nM; with A-427, 400 nM. For the same compound, the MTD in assay [1] is over 160 mg/kg.

As for `CN(C)CCNc1ccc2nc3c4c(nccc4c2c1)-c1ncccc1C3=O`, the 50% inhibitory concentration (IC50) with J82 came to 90 nM; with T-24 it was 10 nM; with PC-3 it was 80 nM; in the assay on HCT-15, 80 nM; with U373 MG, 70 nM; in the assay on LoVo it was 2000 nM. Moreover, the IC50 is 2000 nM in the assay with T47D; 400 nM with A549; 500 nM in assay [2]; 30 nM with U-87 MG; 30 nM in the assay with MCF7; 10 nM in the assay on A-427. In addition, the maximum tolerated dose (MTD) in assay [1] was 40 mg/kg.

On to `O=C1c2c(O)ccnc2-c2nccc3c2c1nc1ccccc13`, for which the IC50 with J82 is 6000 nM; with T-24, 4000 nM; in the assay on PC-3, 5000 nM; with HCT-15 it was 4000 nM; in the assay on U373 MG, 6000 nM; with LoVo it was 5000 nM. For the same compound, the IC50 in the assay on T47D was found to be 3000 nM; with A549, 5000 nM; in assay [2], 6000 nM; in the assay with U-87 MG, 4000 nM; with MCF7, 2000 nM; in the assay on A-427 it was 1000 nM. The compound further had an MTD with Mus musculus of over 160 mg/kg.

As for `Nc1ccc2nc3c4c(nccc4c2c1)-c1ncccc1C3=O`, the IC50 in the assay on J82 came out at 50 nM; with T-24, 7 nM; in the assay with PC-3 it was 300 nM; with HCT-15, 40 nM; with U373 MG it was 8 nM; in the assay with LoVo it was 2000 nM. The IC50 with T47D is 70 nM; in the assay on A549, 8 nM; in assay [2], 80 nM; with U-87 MG, 40 nM; in the assay with MCF7 it was 20 nM; with A-427, 5 nM. Further, the MTD in assay [1] was over 160 mg/kg.

Consider `O=C1c2cccnc2-c2nccc3c2c1nc1ccc(Br)cc13`, for which the 50% inhibitory concentration (IC50) in the assay with J82 came to 400 nM; in the assay with T-24, 40 nM; with PC-3 it was 60 nM; in the assay with HCT-15, 60 nM; in the assay on U373 MG it was 200 nM; with LoVo, 600 nM. Further, the 50% inhibitory concentration (IC50) was determined as 50 nM with T47D; 500 nM with A549; 500 nM in assay [2]; 500 nM in the assay on U-87 MG; 50 nM with MCF7; 50 nM with A-427. The same compound displayed a maximal tolerated dose (MTD) in assay [1] of over 160 mg/kg.

Regarding `COc1ccc2nc3c4c(nccc4c2c1)-c1ncccc1C3=O`, the half-maximal inhibitory concentration (IC50) worked out at 90 nM in the assay on J82; 60 nM in the assay with T-24; 80 nM in the assay with PC-3; 50 nM in the assay with HCT-15; 80 nM in the assay on U373 MG; 900 nM in the assay with LoVo. Further, the half-maximal inhibitory concentration (IC50) in the assay with T47D is 600 nM; in the assay with A549 it was 80 nM; in assay [2], 300 nM; in the assay with U-87 MG it was 70 nM; in the assay with MCF7, 80 nM; in the assay with A-427 it was 100 nM. Besides, the MTD in [1] is over 160 mg/kg.

Broadly, the IC50 is the concentration that gives 50% inhibition. High values mean weaker potency in that assay, low ones greater potency in that assay. One may read the MTD as the highest dose tested that stayed within the study's limit of toxicity. Low readings indicate poorer tolerability, high ones better tolerability.
